Source: article PMC4929832 (Nature, 2016)

Key:
EPH-A1 = EPH-A1 (Homo sapiens, UniProt P21709); experiment: kinase panel; type: biochemical
HIPK2 = HIPK2 (Homo sapiens, UniProt Q9H2X6); experiment: kinase panel; type: biochemical
PAK1 = PAK1 (Homo sapiens, UniProt Q13153); experiment: kinase panel; type: biochemical
KDR = KDR (Homo sapiens, UniProt P35968); experiment: kinase panel; type: biochemical
MAP4K2 = MAP4K2 (Homo sapiens, UniProt Q12851); experiment: kinase panel; type: biochemical
MST1 = MST1 (Homo sapiens, UniProt Q13043); experiment: kinase panel; type: biochemical
MAPK3 = MAPK3 (Homo sapiens, UniProt P27361); experiment: kinase panel; type: biochemical
PRKG1 = PRKG1 (Homo sapiens, UniProt Q13976); experiment: kinase panel; type: biochemical
PRKG1, sequence (Q13976 whole entry): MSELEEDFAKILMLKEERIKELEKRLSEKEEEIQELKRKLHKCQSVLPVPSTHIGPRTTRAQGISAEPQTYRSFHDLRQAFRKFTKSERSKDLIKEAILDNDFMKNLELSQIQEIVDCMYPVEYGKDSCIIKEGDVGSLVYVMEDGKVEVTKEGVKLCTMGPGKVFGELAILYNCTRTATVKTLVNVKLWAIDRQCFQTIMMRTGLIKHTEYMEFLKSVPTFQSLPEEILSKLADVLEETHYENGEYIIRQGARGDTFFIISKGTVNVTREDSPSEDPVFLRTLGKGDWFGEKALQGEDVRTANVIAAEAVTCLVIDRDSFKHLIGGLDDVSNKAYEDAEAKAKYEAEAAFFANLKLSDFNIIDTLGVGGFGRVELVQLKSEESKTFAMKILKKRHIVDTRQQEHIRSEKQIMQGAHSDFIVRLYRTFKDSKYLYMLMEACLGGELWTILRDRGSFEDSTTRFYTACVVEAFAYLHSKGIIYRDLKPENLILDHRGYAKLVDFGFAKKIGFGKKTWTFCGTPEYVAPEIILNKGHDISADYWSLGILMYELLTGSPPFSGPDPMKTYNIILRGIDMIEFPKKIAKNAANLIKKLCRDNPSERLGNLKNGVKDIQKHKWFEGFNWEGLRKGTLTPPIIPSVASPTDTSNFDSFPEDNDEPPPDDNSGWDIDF

IRAK4 = IRAK4 (Homo sapiens, UniProt Q9NWZ3); experiment: kinase panel; type: biochemical
IRAK4, sequence (Q9NWZ3 whole entry): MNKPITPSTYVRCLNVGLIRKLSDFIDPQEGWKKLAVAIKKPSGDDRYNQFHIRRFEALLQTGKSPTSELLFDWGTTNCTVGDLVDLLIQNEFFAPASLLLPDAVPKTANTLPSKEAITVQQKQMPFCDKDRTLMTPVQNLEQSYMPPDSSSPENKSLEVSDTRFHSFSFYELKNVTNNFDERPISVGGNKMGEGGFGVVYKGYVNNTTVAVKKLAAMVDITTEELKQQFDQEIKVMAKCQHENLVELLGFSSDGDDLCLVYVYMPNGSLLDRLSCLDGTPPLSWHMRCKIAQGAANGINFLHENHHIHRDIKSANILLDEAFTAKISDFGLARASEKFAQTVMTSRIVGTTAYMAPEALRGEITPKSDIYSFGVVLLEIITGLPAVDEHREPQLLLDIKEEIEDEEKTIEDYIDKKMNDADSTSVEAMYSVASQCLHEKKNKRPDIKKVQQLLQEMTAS

Nicotinic (CNS) Receptor = experiment: Nicotinic; type: binding; details: human IMR32 cells
MSK1 = MSK1 (Homo sapiens, UniProt O75582); experiment: kinase panel; type: biochemical
MSK1, sequence (O75582 whole entry): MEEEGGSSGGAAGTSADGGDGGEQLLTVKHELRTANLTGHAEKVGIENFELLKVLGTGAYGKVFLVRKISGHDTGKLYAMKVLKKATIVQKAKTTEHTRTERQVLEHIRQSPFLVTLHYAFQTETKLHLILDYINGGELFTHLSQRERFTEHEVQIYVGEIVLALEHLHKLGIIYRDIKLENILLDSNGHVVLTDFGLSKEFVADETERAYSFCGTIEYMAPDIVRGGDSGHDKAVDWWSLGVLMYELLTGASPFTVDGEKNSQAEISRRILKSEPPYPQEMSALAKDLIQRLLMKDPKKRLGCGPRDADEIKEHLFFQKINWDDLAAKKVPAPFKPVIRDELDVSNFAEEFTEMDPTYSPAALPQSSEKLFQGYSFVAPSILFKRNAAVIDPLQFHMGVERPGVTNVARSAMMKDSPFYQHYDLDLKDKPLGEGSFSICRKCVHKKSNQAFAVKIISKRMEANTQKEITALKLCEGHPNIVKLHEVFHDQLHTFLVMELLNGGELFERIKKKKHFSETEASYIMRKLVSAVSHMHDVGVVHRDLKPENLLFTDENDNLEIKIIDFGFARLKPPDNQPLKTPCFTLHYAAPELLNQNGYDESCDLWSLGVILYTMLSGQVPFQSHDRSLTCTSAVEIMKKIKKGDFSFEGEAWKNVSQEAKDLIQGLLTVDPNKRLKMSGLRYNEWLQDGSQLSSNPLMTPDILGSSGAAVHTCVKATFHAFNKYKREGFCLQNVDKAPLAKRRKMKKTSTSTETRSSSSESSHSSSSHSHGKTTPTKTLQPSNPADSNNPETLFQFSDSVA

EPH-A2 = EPH-A2 (Homo sapiens, UniProt P29317); experiment: kinase panel; type: biochemical
TYK2 = TYK2 (Homo sapiens, UniProt P29597); experiment: kinase panel; type: biochemical
Adenosine 2A receptor = Adenosine 2A receptor (Homo sapiens, UniProt P29274); experiment: Adenosine 2A receptor binding assay
TEC = TEC (Homo sapiens, UniProt P42680); experiment: kinase panel; type: biochemical
PLK3 = PLK3 (Homo sapiens, UniProt Q9H4B4); experiment: kinase panel; type: biochemical
TNK1 = TNK1 (Homo sapiens, UniProt Q13470); experiment: kinase panel; type: biochemical
MUSK = MUSK (Homo sapiens, UniProt O15146); experiment: kinase panel; type: biochemical
PIM3 = PIM3 (Homo sapiens, UniProt Q86V86); experiment: kinase panel; type: biochemical
MST2 = MST2 (Homo sapiens, UniProt Q13188); experiment: kinase panel; type: biochemical
MST2, sequence (Q13188 whole entry): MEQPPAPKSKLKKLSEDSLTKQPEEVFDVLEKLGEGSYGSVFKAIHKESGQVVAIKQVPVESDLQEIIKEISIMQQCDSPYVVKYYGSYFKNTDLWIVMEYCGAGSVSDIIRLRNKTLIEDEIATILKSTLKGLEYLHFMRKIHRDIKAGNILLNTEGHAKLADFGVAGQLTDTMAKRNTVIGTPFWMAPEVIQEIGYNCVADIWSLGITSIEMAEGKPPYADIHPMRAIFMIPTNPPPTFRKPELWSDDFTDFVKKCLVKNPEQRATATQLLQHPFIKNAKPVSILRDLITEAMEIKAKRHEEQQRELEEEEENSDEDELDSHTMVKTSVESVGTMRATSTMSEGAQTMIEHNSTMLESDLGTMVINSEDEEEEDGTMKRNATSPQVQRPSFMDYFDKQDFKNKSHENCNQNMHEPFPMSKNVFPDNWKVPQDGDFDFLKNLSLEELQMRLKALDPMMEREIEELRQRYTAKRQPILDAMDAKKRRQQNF

FGFR4 = FGFR4 (Homo sapiens, UniProt P22455); experiment: kinase panel; type: biochemical
IKK-BETA = IKK-BETA (Homo sapiens, UniProt O14920); experiment: kinase panel; type: biochemical
LCK = LCK (Homo sapiens, UniProt P06239); experiment: kinase panel; type: biochemical
PKC-ALPHA = PKC-ALPHA (Homo sapiens, UniProt P17252); experiment: kinase panel; type: biochemical
MAPK1 = MAPK1 (Homo sapiens, UniProt P28482); experiment: kinase panel; type: biochemical
FLT-3 = FLT-3 (Homo sapiens, UniProt P36888); experiment: kinase panel; type: biochemical
PRKD1 = PRKD1 (Homo sapiens, UniProt Q15139); experiment: kinase panel; type: biochemical
PRKD1, sequence (Q15139 whole entry): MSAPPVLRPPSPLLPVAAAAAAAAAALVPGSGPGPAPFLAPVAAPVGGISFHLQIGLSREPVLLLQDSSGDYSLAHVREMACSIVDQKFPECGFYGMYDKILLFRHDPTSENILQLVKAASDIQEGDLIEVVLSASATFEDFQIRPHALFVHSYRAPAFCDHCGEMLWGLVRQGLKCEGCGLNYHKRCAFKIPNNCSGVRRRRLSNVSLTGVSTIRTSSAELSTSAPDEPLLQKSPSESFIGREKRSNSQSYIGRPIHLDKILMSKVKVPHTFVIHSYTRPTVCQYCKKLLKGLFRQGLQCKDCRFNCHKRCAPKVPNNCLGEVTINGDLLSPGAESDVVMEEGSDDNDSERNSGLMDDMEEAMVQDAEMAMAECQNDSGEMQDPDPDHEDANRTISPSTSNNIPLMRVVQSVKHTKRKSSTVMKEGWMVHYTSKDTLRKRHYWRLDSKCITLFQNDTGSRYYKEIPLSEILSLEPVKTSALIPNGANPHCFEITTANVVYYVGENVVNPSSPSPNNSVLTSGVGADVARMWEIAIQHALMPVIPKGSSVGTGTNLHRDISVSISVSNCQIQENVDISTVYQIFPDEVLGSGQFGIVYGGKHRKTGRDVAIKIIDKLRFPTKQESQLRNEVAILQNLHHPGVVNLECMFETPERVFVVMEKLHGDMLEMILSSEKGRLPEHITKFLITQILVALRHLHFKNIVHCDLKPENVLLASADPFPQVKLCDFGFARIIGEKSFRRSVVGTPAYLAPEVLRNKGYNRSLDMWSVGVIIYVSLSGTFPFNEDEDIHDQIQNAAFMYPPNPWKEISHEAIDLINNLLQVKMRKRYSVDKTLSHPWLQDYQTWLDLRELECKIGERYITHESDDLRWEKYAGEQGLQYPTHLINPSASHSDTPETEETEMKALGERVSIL

EPH-B2 = EPH-B2 (Homo sapiens, UniProt P29323); experiment: kinase panel; type: biochemical
[1] = test system: EGFR signaling in L858R/T790M/C797S mice; experiment: Pharmacodynamic study, western blotting of tumor nodules; type: in vivo, mouse; details: EAI045 in combination with cetuximab, 2 doses
Procedure, shortened: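 Transgenic mice were induced at 6 weeks: exon19del/T790M by doxycycline diet, L858R/T790M/C797S by intranasal Ad-Cre. […] Tumor nodules were lysed and protein-equalized for western blotting. Bands were detected by HRP chemiluminescence. Multiple independent tumors were analyzed.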

MEK1 = MEK1 (Homo sapiens, UniProt Q02750); experiment: kinase panel; type: biochemical
MEK1, sequence (Q02750 whole entry): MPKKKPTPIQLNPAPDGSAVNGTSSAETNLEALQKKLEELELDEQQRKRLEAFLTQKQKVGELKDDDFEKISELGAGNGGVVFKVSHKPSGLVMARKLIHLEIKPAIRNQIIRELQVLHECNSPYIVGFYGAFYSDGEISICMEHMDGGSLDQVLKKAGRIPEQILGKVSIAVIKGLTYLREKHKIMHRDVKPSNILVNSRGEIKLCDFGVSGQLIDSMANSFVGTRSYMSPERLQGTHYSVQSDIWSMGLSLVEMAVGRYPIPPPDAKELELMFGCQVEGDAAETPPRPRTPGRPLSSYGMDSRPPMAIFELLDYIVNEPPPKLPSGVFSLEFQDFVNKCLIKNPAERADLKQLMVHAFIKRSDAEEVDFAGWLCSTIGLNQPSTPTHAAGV

CDK3-CYCLINE = CDK3-CYCLINE (Homo sapiens, UniProt Q00526); experiment: kinase panel; type: biochemical
DAPK3 = DAPK3 (Homo sapiens, UniProt O43293); experiment: kinase panel; type: biochemical
Phosphodiesterase 3 = Phosphodiesterase 3 (Homo sapiens, UniProt Q14432); experiment: Phosphodiesterase 3 assay; type: biochemical
INSR = INSR (Homo sapiens, UniProt P06213); experiment: kinase panel; type: biochemical
MNK2 = MNK2 (Homo sapiens, UniProt Q9HBH9); experiment: kinase panel; type: biochemical
MNK2, sequence (Q9HBH9 whole entry): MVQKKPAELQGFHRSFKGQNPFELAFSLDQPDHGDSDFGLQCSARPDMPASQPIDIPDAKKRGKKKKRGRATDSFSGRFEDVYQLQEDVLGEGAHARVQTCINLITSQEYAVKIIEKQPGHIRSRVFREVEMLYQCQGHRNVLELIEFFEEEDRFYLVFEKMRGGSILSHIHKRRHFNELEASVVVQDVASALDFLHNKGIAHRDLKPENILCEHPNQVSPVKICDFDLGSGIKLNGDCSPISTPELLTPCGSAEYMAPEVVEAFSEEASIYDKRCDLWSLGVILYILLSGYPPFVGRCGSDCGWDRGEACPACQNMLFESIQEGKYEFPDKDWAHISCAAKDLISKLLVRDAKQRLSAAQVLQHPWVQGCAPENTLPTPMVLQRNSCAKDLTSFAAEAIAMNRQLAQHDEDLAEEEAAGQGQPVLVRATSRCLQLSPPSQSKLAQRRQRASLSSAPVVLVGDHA

MARK4 = MARK4 (Homo sapiens, UniProt Q96L34); experiment: kinase panel; type: biochemical
MARK4, sequence (Q96L34 whole entry): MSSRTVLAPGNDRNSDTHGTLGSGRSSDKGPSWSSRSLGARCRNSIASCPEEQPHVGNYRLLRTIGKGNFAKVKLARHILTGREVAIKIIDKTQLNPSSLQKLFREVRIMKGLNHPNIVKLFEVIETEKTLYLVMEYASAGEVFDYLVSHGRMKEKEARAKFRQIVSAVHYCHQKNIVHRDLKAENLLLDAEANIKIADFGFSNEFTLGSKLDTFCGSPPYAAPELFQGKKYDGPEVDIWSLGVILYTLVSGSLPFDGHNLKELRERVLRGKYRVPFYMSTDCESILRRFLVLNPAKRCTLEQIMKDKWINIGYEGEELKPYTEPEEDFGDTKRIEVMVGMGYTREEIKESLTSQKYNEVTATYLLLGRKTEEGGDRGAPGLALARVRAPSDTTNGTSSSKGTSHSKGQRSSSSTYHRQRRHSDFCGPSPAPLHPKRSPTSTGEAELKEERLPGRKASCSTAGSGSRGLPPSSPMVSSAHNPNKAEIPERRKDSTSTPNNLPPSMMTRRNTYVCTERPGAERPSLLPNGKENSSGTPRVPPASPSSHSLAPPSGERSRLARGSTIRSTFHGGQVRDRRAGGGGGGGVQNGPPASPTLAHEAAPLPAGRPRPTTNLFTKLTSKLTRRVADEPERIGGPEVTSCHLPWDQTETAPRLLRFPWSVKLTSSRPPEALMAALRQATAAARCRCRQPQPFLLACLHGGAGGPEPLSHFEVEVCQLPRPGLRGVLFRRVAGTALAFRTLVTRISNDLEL

HaCaT cells = experiment: Proliferation assay; type: cell-based; details: Homo sapiens, 72 h, read-out: EC50 Proliferation
Procedure, shortened: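 Cells were maintained in 10% FBS/RPMI with penicillin/streptomycin and plated at 500 cells/well in 10% FBS RPMI. Serially diluted test compound was pin-transferred. Viability was read after 3 days by CellTiter-Glo luminescence and normalized to 0.1% DMSO-treated cells and empty wells. EC50 was obtained by non-linear regression curve fitting.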

[2] = test system: exon19del/T790M EGFR Ba/F3 cells; experiment: Ba/F3 cell proliferation; type: cell-based; details: EAI045 with cetuximab (10 μg/ml)
Procedure, shortened: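 Ba/F3 cells, either parental or stably expressing mutant EGFR lines described earlier, were exposed to the test compound for 72 hours. Cell numbers were set empirically. Growth was read by MTS assay. Each point was run in six wells, and each experiment was repeated at least three times. Curves were fitted by non-linear regression to a sigmoidal dose response.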

CDK2-CYCLINE = CDK2-CYCLINE (Homo sapiens, UniProt P24941); experiment: kinase panel; type: biochemical

- inhibition at 1 µM (EPH-A1): 0%
- inhibition at 1 µM (HIPK2): 2%
- inhibition at 1 µM (PAK1): 0%
- inhibition at 1 µM (KDR): 0%
- inhibition at 1 µM (MAP4K2): 0%
- inhibition at 1 µM (MST1): 0%
- inhibition at 1 µM (MAPK3): 0%
- inhibition at 1 µM (PRKG1): 0%
- inhibition at 1 µM (IRAK4): 0%
- IC50 (Nicotinic (CNS) Receptor): > 30 µM
- inhibition at 1 µM (MSK1): 0%
- inhibition at 1 µM (EPH-A2): 7%
- inhibition at 1 µM (TYK2): 0%
- IC50 (Adenosine 2A receptor): > 30 µM
- inhibition at 1 µM (TEC): 4%
- inhibition at 1 µM (PLK3): 5%
- inhibition at 1 µM (TNK1): 0%
- inhibition at 1 µM (MUSK): 0%
- inhibition at 1 µM (PIM3): 1%
- inhibition at 1 µM (MST2): 0%
- inhibition at 1 µM (FGFR4): 0%
- inhibition at 1 µM (IKK-BETA): 0%
- inhibition at 1 µM (LCK): 0%
- inhibition at 1 µM (PKC-ALPHA): 0%
- inhibition at 1 µM (MAPK1): 0%
- inhibition at 1 µM (FLT-3): 0%
- inhibition at 1 µM (PRKD1): 0%
- inhibition at 1 µM (EPH-B2): 0%
- inhibition at 1 µM (MEK1): 0%
- inhibition at 1 µM (CDK3-CYCLINE): 0%
- inhibition at 1 µM (DAPK3): 1%
- IC50 (Phosphodiesterase 3): > 30 µM
- inhibition at 1 µM (INSR): 0%
- inhibition at 1 µM (MNK2): 3%
- inhibition at 1 µM (MARK4): 0%
- inhibition at 1 µM (CDK2-CYCLINE): 0%
SMILES: O=C(Nc1nccs1)C(c1cc(F)ccc1O)N1Cc2ccccc2C1=O (stereo not drawn) [EAI045, 2-(5-fluoro-2-hydroxyphenyl)-2-(1-oxo-2,3-dihydro-1H-isoindol-2-yl)-N-(1,3-thiazol-2-yl)acetamide]
- phosphorylation of EGFR and downstream signaling proteins in tumors [1]: effectively inhibited
- EC50 (HaCaT cells): > 10 µM
- proliferation [2]: not inhibited
